Bioassay records: PubChem BioAssay, Broad Institute
Only some compounds are listed: those with a hit (about 4.4% of all), similar ones and a draw of the others.
HIF act = HIF pathway transcriptional activators, primary screen, cell-based, U2OS HRE-luciferase, luminescence; actives 0.32% (n = 300,000); activation, % at 7.5 µM (by protocol); U2OS HRE-luciferase reporter; normalized: DMSO 0%, desferrioxamine 100%; AID 1910, 2009;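 active = mean activation of at least 10% of the iron chelator positive control signal, with at least half of replicates also reaching 10%; inconclusive = mean and replicate majority disagree about reaching 10%; inactive = mean and most replicates under 10%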
T cruzi repl = inhibitors of intracellular T. cruzi growth, primary screen, luminescence, NIH3T3 host cells; actives 1.4% (n = 300,000); AID 1885, 2009; T. cruzi beta-gal in NIH3T3, 90 h; inhibition, % (test concentration not listed);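 active = mean inhibition across valid replicates above about 55%, limit read from the data; inconclusive = mean below that limit but half or more replicates reach it; inactive = mean below it, under half of replicates reach it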;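 note: signal also drops with host cell toxicity which is not excluded here; 0% = plate median of DMSO wells and 100% = zero luminescence signal; higher percent means less beta-gal luminescence so fewer parasites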
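System: NIH/3T3 fibroblasts plus reporter T. cruzi. Medium: DMEM plus 2% FBS. Probe or stimulus: 5000 reporter trypomastigotes per well. Compound: single 50 nL compound addition per well in DMSO. Incubation: co-culture of at least 90 h after 3 h attachment. Detection: GalScreen β-gal luminescence, detergent lysis, 60 min. Evaluation: parasite load inhibition, %.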
HSF1 activator = HSF-1 activators, primary screen, NIH3T3-HGL cells, MG132 stress, luminescence, single point | NIH3T3-HGL HSF-1 luciferase reporter, 8 h; 100% = twice DMSO control signal | activation, % at 9 µM | actives 1.7% (n = 300,000) | AID 504408, 2011;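 active = mean replicate activation of at least 50% with a set share of replicates each reaching 50%; inconclusive = only one of those two conditions met; inactive = mean below 50% and too few replicates reaching it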;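 note: 0% = median of the neutral control wells and 100% = twice that signal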
HSF1 inh = HSF1 inhibitors in luciferase reporter cells, primary screen, cell-based, NIH3T3, luminescence; NIH3T3-HGL HSE-luciferase, MG132-induced, luminescence 8 h; hits give low values; activity change, negative = inhibition, % at 7.5 µM (by protocol); actives 0.77% (n = 300,000); AID 2098, 2009;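 active = more than half of replicate wells show activity change below -50%, luminescence cut by over half; inconclusive = some wells, but at most half, below -50%; inactive = no replicate well below -50%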;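 note: luciferase reports HSF-1 transcriptional activity via heat shock element; 0% = median of DMSO wells and -100% = zero luminescence signal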
Calb FLC = C. albicans growth inhibition with fluconazole, primary screen, CaCi-2 strain, Alamar Blue fluorescence. C. albicans CaCi-2 (fluconazole-resistant clinical isolate) + fluconazole, 48 h. growth inhibition, % (no concentration beside the values). actives 0.57% (n = 300,000). AID 1979, 2009;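 active = growth inhibition above about 58% in most replicates, limit read from the data, passing the limit was not always enough; inconclusive = exactly half the replicates above a set limit; inactive = most replicates below a set limit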;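 note: all wells also contain fluconazole at 8 µg/ml as a sub-toxic cotreatment; 0% = median of DMSO wells and 100% = median of geldanamycin control wells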
Numbers without * were called inactive; ? = inconclusive; nt = no result given.

SMILES | HIF act | T cruzi repl | HSF1 activator | HSF1 inh | Calb FLC
CN1CCN(c2ncnc3sc(-c4ccccc4)cc23)CC1 | 0 | 74* | 6 | 1 | -7
C/C(=N\NC(=O)CC1N=C(Cc2ccccc2)NNC1=O)c1ccc(Cl)cc1Cl (stereo not given) | -1 | 4 | -2 | 2 | 0
COc1ccc(/C=C/C(=O)c2ccccc2)cc1COc1ccc(F)cc1 | 0 | 3 | 3 | 4 | -5
CC1CC(C)CN(C(=O)c2ccc(CSc3nc4ccncc4[nH]3)cc2)C1 (stereo not given) | 0 | 12 | -73 | -67* | 3
CCCCc1ccc(NS(=O)(=O)c2c(C)n(C)c(=O)n(C)c2=O)cc1 | 0 | 4 | 64* | 27 | -8
CCCc1c(C(=O)N/N=C(\C)CCc2ccccc2)nnn1-c1nonc1N | 0 | 16 | 1 | 3 | -6
CN(CC(=O)Nc1ccccc1Br)C(=O)c1cccn1C | 0 | ? | -74 | -67* | 3
O=C(c1ccc(-c2cc(Cl)ccc2Cl)o1)N1CCOCC1 | 1 | -6 | 3 | 5 | 6
O=[N+]([O-])c1cccc(N/N=C/c2cccc3ccccc23)c1 | 1 | 47 | -3 | 1 | -32
COc1ccc(-c2coc3cc(OC)cc(O)c3c2=O)cc1 | 5 | -8 | 56* | 21 | -1
CN(C)CCCN(C(=O)c1ccc(S(=O)(=O)N(C)Cc2ccccc2)cc1)c1nc2c(F)cccc2s1 | -1 | 36 | 13 | 5 | 5
CN(C)Cc1nc2ccccc2c(=O)n1Cc1nc(-c2cc3ccccc3o2)cs1 | 1 | 65* | 14 | 13 | -8
CCc1nc2ccccc2c(C(=O)Nc2cc(C)ccc2C)c1C | 0 | -2 | 4 | 0 | -2
O=c1[nH]c(-c2ccccc2)c(-c2ccccc2)nc1[N+](=O)[O-] | -2 | -5 | 10 | -2 | 7
Cc1ccc(Cl)cc1N1CCN(C2CCCCC2NS(=O)(=O)c2ccccc2)CC1 (stereo not given) | nt | 42 | 76* | 43 | -7
O=C(Nc1ccccc1F)NC1CCCc2ccccc21 (stereo not given) | 0 | 3 | 8 | 3 | -30
CCN(CC)CCCNc1nc2ccccc2c2nc(-c3ccncc3)nn12 | 4 | 45 | 2 | 6 | -30
Cc1ccc(C)c(NC(=O)CNC(=O)N2CC(=O)Nc3ccccc32)c1 | 0 | -3 | 0 | 2 | -4
CSc1ncccc1C(=O)N1CCCC(Nc2ccc(C)c(C)c2)C1 (stereo not given) | 0 | 0 | 4 | 6 | -11
CS(=O)(=O)Nc1ccc(C2=NN(S(C)(=O)=O)C(c3ccc4nccnc4c3)C2)cc1 (stereo not given) | 0 | -11 | -2 | 4 | -13
C=CCN1C(=O)c2ccccc2Sc2ccc(C(=O)N3CCN(C)CC3)cc21 | 10* | -2 | nt | nt | 33
CCOc1ccc(C(=O)NCC2CCCO2)cc1OCC (stereo not given) | 11* | -1 | 6 | -5 | -3
CC(Oc1ccc2ccc(=O)oc2c1)C(=O)NCCN1CCOCC1 (stereo not given) | 61* | -15 | -1 | -5 | -4
c1coc(CNc2c3c(nc4ccccc24)CCC3)c1 | -2 | 69* | 11 | -5 | 5
O=C(COc1ccc(Cl)cc1Cl)OCn1nnc2ccccc2c1=O | -1 | -4 | -8 | 10 | 4
SMILES | HIF act | T cruzi repl | HSF1 activator | HSF1 inh | Calb FLC
COc1ccc(C(C(=O)NC2CCCCC2)N(C(=O)CCl)c2ccc(Cl)cc2)cc1 (stereo not given) | 0 | 56* | -83 | -86* | 2
CCOC(=O)C1(CCCc2ccccc2)CCN(Cc2ccn[nH]2)CC1 | 0 | 7 | -6 | -2 | -2
CCN(CCCCCN(C)C)Cc1cc2ccccc2o1 | 684* | 55* | 3 | 3 | -7
COc1cc(/C=C/C(=O)c2ccc3c(c2)OCCO3)cc(OC)c1OC | -7 | 8 | 190* | 147 | 19
COc1ccc(CCNC(=O)C(C)SCc2ccccc2)cc1 (stereo not given) | 0 | 7 | 6 | 2 | 16
CN1CCN(NC(=O)/C=C/c2ccc(C(C)(C)C)cc2)CC1 | 0 | 45 | 10 | -6 | 9
COc1ccc2[nH]c(=O)c(CN(CCO)S(=O)(=O)c3ccc4c(c3)OCCO4)cc2c1 | 1 | 0 | 19 | -2 | 4
Cc1ccnc(N2CCCC(C(=O)Nc3ccc(C)c(C)c3)C2)n1 (stereo not given) | 0 | 2 | 60* | 25 | 9
N#Cc1cc2c(nc1SCC(N)=O)CCCCC2 | 2 | -5 | 11 | 7 | -16
O=C(CN1C(=O)c2cccc3cccc(c23)C1=O)N1CCN(Cc2ccc3c(c2)OCO3)CC1 | 0 | -5 | 40 | 9 | -29
CCCN1CCN(C(=O)c2cc(COc3ccc4ncccc4c3)on2)CC1 | 0 | -3 | -66 | -57* | -6
CCOc1ccccc1N(C)C(=O)c1cc2c(=O)n(CC)c3ccccc3c2s1 | -1 | 62* | 37 | 17 | -1
CC(C)(C)OC(=O)N1CCN(C(=O)c2[nH]cnc2C(=O)NCC(=O)OCc2ccccc2)CC1 | 0 | -26 | -90 | -88* | -3
CCOC(=O)NC(=S)Nc1ccc(OC)cc1 | 1 | 0 | -3 | 1 | 12
O=C(c1ccc2ccccc2c1)c1c[nH]cc1-c1ccccc1 | 1 | -3 | -5 | 5 | 22
CCN(C(=O)CN1C(=O)S/C(=C\C=C\c2ccccc2)C1=O)C1CCS(=O)(=O)C1 (stereo not given) | 3 | 28 | 86* | 67 | 3
COCCCn1c(SCc2cccc(C(F)(F)F)c2)nc2cc(OC)c(OC)cc2c1=N | -1 | 58* | -1 | 5 | 18
O=C(NCCc1ccc(Cl)cc1)c1ccc2nccnc2c1 | 3 | -13 | 60* | 43 | 8
Cc1cc(C)c(-c2csc(NC(=O)COC(=O)c3ccc4c(c3)OCO4)n2)c(C)c1 | -1 | 55* | 9 | -5 | 8
Cc1ccc(C)c(NC(=O)C(c2ccccc2)N2CCOCC2)c1 (stereo not given) | 0 | 12 | -8 | 8 | 1
O=C(Nc1nnc(-c2ccc3c(c2)CCCC3)o1)c1ccccc1Cl | 0 | 2 | 7 | -3 | 29
Cc1nc(-c2ccncc2)nc(NCCNc2ncccc2C(F)(F)F)c1Cl | 0 | 77* | 13 | -6 | -4
CC(=O)NCCc1ccc(S(=O)(=O)N2CCN(c3nc(-c4ccccc4)c(C)s3)CC2)cc1 | -1 | 29 | 13 | 14 | 2
Cn1c2c(c(=O)n(C)c1=O)C(CC(=O)Nc1ccccc1)C(=O)N2 (stereo not given) | -1 | -13 | -73 | -67* | -1
N#Cc1ccc(/C=N/NC(=O)c2cccc(S(=O)(=O)N3CCOCC3)c2)cc1 | 0 | 5 | -10 | 3 | 4
O=C(OCc1nnc(-c2ccccc2)o1)c1cc([N+](=O)[O-])ccc1Cl | 1 | -2 | 3 | 1 | -10
Cc1cc(C)c2c(N)c(C(=O)Nc3ccccc3F)sc2n1 | 30* | 8 | 26 | 11 | -6
Cc1ccc(N(Cc2ccco2)C(=O)c2ccc(N3CCCCC3)c([N+](=O)[O-])c2)cc1 | 0 | 56* | 13 | 11 | 1
Cc1ccc(N2C(=O)[C@@H]3C(c4cccnc4)=NO[C@@H]3C2=O)cc1 | -1 | -13 | 2 | 7 | 28
